Measured values gathered from unrelated publications.
HDAC5: Histone deacetylase 5 (HDAC5, Homo sapiens, UniProt Q9UQL6)
DRD3: D(3) dopamine receptor (DRD3, Homo sapiens, UniProt P35462)
SLC6A3: Sodium-dependent dopamine transporter (SLC6A3, Homo sapiens, UniProt Q01959)

SMILES	target	observed	mode	technique	setting	IC50
COc1ccc(N(Cc2csc(-c3ccc(C)cc3)n2)C(=O)CCCCCC(=O)NO)cc1	HDAC5	enzyme activity	inhibitor	–	–	> 10 µM
Cc1[nH]c(C)c(S(=O)(=O)Nc2ccc(C(F)(F)F)c3ncccc23)c1C(=O)N1CCC(F)(F)C1	DRD3	G protein activation	antagonist	BRET	–	15 µM
O[C@@H]1[C@H](O)[C@@H]2C[C@@H]2[C@H]1n1cnc2c(NCCC3CC3)ncnc21	SLC6A3	transporter uptake	inhibitor	radiometric	–	9.3 µM
CN(C)C(=O)c1cc2cnc(Nc3ccc(-c4cccc5c(=O)cc(N6CCOCC6)oc45)cc3)nc2n1C1CCCC1	DNA-dependent protein kinase catalytic subunit (PRKDC, Homo sapiens, UniProt P78527)	enzyme activity	inhibitor	–	–	0.202 µM
COc1ccc(N(Cc2nc(-c3ccc(F)cc3)cs2)C(=O)CCCCCC(=O)NO)cc1	HDAC5	enzyme activity	inhibitor	–	–	> 10 µM
O=C(Nc1ccc2[nH]c(=O)oc2c1)C(=O)N1CCC(Cc2ccc(F)cc2)CC1	Glutamate NMDA receptor; GRIN1/GRIN2B (GRIN1/GRIN2B, Homo sapiens, UniProt Q05586+Q13224)	ion current	–	two-electrode voltage clamp	oocytes	0.029 µM
Cc1[nH]c(C)c(S(=O)(=O)Nc2ccc(C(F)(F)F)c(Cl)c2)c1C(=O)N1CCCC1	DRD3	β-arrestin recruitment	antagonist	–	–	2.8 µM
N#CC[C@@]12C[C@@H]1[C@@H](n1cnc3c(NCCCCCCc4ccccc4)nc(I)nc31)[C@H](O)[C@@H]2O	SLC6A3	transporter uptake	inhibitor	radiometric	–	1.7 µM
O=C(NO)c1ccc(Cn2cnc3c(Nc4ccc(Cl)cc4)ncnc32)cc1	HDAC5	enzyme activity	inhibitor	–	–	0.473 µM
CSc1ccc(NS(=O)(=O)c2c(C)[nH]c(C)c2C(=O)N2CCC(F)(F)C2)cc1Cl	DRD3	G protein activation	antagonist	BRET	–	6 µM
COc1c(Cl)cccc1Nc1c(-c2ccncc2OC[C@@H]2COCCO2)[nH]c2c1C(=O)NCC2	Discoidin domain-containing receptor 2 (DDR2, Homo sapiens, UniProt Q16832)	cell-free assay	–	TR-FRET	–	0.0533 µM
Cc1[nH]c(C)c(S(=O)(=O)Nc2ccc(C(F)(F)F)c(Cl)c2)c1C(=O)N1CCc2ccccc21	DRD3	G protein activation	antagonist	BRET	–	21 µM
CCCN(CCC)S(=O)(=O)c1ccc(C(=O)O)cc1	Taste receptor type 2 member 16 (TAS2R16, Homo sapiens, UniProt Q9NYV7, N96T)	inositol phosphate	antagonist	TR-FRET	–	2180 µM
CCc1ccc(NS(=O)(=O)c2c(C)[nH]c(C)c2C(=O)N2CCC(F)(F)C2)cc1Cl	DRD3	G protein activation	antagonist	BRET	–	1.6 µM
NC(=O)c1nnn(Cc2cc(Cl)c(C(=O)c3ccc(Cl)cc3)c(Cl)c2)c1N	SLC6A3	transporter uptake	inhibitor	–	–	0.069 µM
NS(=O)(=O)c1ccc(Nc2nc(-c3cc4cc(Br)ccc4oc3=O)cs2)c(Br)c1	Carbonic anhydrase 12 (CA12, Homo sapiens, UniProt O43570)	enzyme activity	inhibitor	absorbance	–	6.18 µM
